# Experiment: Displacement of radioligand from AChBp by scintillation counting
# Outline: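 Lymnaea stagnalis AChBP (Ls-AChBP), expressed from baculovirus in Sf9 insect cells and purified from medium, 1.3 ng per well. Buffer (final): 1.4 mM KH2PO4, 4.3 mM Na2HPO4, 137.0 mM NaCl, 2.7 mM KCl, 20 mM Tris, 4% DMSO, 0.05% Tween 20, pH 7.4. Incubation was 60 min, then 3 h in the dark, with label-bead complexes counted. Full IC50 curves (n=3) were converted to pKi by Cheng-Prusoff.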
row,Compound,pKi
1,CC(=O)Nc1ccc(/C=C2\CCCN=C2c2cccnc2)cc1,7.38
2,CCN(CC)c1ccc(/C=C2\CCCN=C2c2cccnc2)c(O)c1,7.59
3,C(=C1/CCCN=C1c1cccnc1)/c1ccccc1 [3-BENZYLIDENEANABASEINE],7.13
4,C(=C1/CCCN=C1c1cccnc1)/c1coc2ccccc12,7
5,O=[N+]([O-])c1cccc(/C=C2\CCCN=C2c2cccnc2)c1,6.29
6,COc1ccc(/C=C2\CCCN=C2c2cccnc2)cc1O,8.46
7,Oc1ccc(/C=C2\CCCN=C2c2cccnc2)cc1,8.55
8,COc1cc(/C=C2\CCCN=C2c2cccnc2)ccc1O,7.09
9,Clc1ccc(/C=C2\CCCN=C2c2cccnc2)cc1,6.87
10,C(=C1/CCCN=C1c1cccnc1)/c1cc2ccccc2[nH]1,8.71
11,Br.NCCCCC(=O)c1cccnc1,6.09
